Assay [1] concerns Mythimna separata. Description: Insecticidal activity against Mythimna separata (Oriental armyworm) second-instar larvae reared on compound pre-treated corn disks assessed as larval mortality at 62.5 mg/L measured 7 days post compound treatment by leaf-dip method. Format: functional. The method, boiled down:
(§1)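 Leaf-dip: corn disks dipped 5 s in test solution, air-dried on filter paper, set on agar in 7 cm Petri dishes, with water-dipped disks as controls. Ten second-instar larvae per disk; dishes sealed with ventilated lids and stored inverted. Mortality scored at 7 days and corrected by Abbott's formula when needed. Diflubenzuron run under the same conditions.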

The subject of assay [2] is Mythimna separata. Description: Insecticidal activity against Mythimna separata (Oriental armyworm) second-instar larvae reared on compound pre-treated corn disks assessed as larval mortality at 31.25 mg/L measured 7 days post compound treatment by leaf-dip method. The assay is classed as functional. The method, boiled down:
as §1

The subject of assay [3] is Spodoptera littoralis. Description: Insecticidal activity against Spodoptera littoralis worm third-instar larvae grown on compound pre-treated caster bean leaves assessed as larval mortality at 0.25 mg of ai/L measured 4 days post compound treatment. Format: functional. The method, boiled down: (§2)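 Castor bean leaves treated at 0.25 or 0.5 mg ai/L formulation and fed to S. littoralis third instars (11 ± 1 mg) for 4 days, then moved to untreated leaves for 4 more days. Larval mortality scored at day 4 and day 8.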

Assay [4] relates to Spodoptera littoralis. The assay is described as follows: Insecticidal activity against Spodoptera littoralis worm third-instar larvae grown on compound pre-treated caster bean leaves assessed as larval weight gain at 0.25 mg of ai/L measured 8 days post compound treatment relative to untreated control. The assay is classed as functional.
Assay [5] has as its system Bemisia tabaci. The assay is described as follows: Insecticidal activity against Bemisia tabaci (sweet potato whitefly) nymphs assessed as effect on larval pupation. The assay is classed as functional, organism-based.
Another assay has as its system Plutella xylostella. The assay is described as follows: Insecticidal activity against Plutella xylostella (diamondback moth) […] using 5% compound EC formulation at 37.5 g of ai/ha measured after 7 days field trial. Format: functional.
Assay [6] has as its system Spodoptera littoralis. The assay is described as follows: Insecticidal activity against Spodoptera littoralis worm third-instar larvae grown on compound pre-treated caster bean leaves assessed as larval mortality at 0.25 mg of ai/L measured 8 days post compound treatment. The assay is classed as functional. The method, boiled down:
as §2

In assay [7] the test system is Spodoptera littoralis. Description: Insecticidal activity against Spodoptera littoralis worm third-instar larvae grown on compound pre-treated caster bean leaves assessed as larval mortality at 0.5 mg of ai/L measured 8 days post compound treatment. The assay is classed as functional. In outline:
as §2

The test system of the next assay is Cnaphalocrocis medinalis. Description: Insecticidal activity against rice leaf roller third-instar larvae using 5% compound EC formulation at 25 g of ai/ha measured after 10 days field plot trial. The assay is classed as functional, organism-based.
Assay [8] concerns Spodoptera littoralis. The assay is described as follows: Insecticidal activity against Spodoptera littoralis worm third-instar larvae grown on compound pre-treated caster bean leaves assessed as larval weight gain at 0.5 mg of ai/L measured 8 days post compound treatment relative to untreated control. Format: functional.
Assay [9] relates to Mythimna separata. Description: Insecticidal activity against Mythimna separata (Oriental armyworm) second-instar larvae reared on compound pre-treated corn disks assessed as larval mortality at 0.25 mg/L measured 7 days post compound treatment by leaf-dip method. The assay is classed as functional. In outline:
as §1

Assay [10] relates to Mythimna separata. Description: Insecticidal activity against Mythimna separata (Oriental armyworm) second-instar larvae reared on compound pre-treated corn disks assessed as larval mortality at 0.125 mg/L measured 7 days post compound treatment by leaf-dip method. The assay is classed as functional. In outline:
as §1

For the next assay, the system named is Pieris rapae. The assay is described as follows: Insecticidal activity against imported cabbage worm measured 7 days after application of compound at 2000 diluent 5% EC. Format: functional, organism-based.
Assay [11] relates to Spodoptera littoralis. The assay is described as follows: Insecticidal activity against Spodoptera littoralis worm third-instar larvae grown on compound pre-treated caster bean leaves assessed as larval mortality at 0.5 mg of ai/L measured 4 days post compound treatment. The assay is classed as functional. In outline: as §2
For assay [12], the system named is Mythimna separata. The assay is described as follows: Insecticidal activity against Mythimna separata (Oriental armyworm) second-instar larvae reared on compound pre-treated corn disks assessed as larval mortality at 15.625 mg/L measured 7 days post compound treatment by leaf-dip method. Format: functional. In outline: as §1
For assay [13], the system named is Mythimna separata. Description: Insecticidal activity against Mythimna separata (Oriental armyworm) second-instar larvae reared on compound pre-treated corn disks assessed as larval mortality at 10 mg/L measured 7 days post compound treatment by leaf-dip method. Format: functional. The method, boiled down:
as §1

Assay [14] relates to Mythimna separata. Description: Insecticidal activity against Mythimna separata (Oriental armyworm) second-instar larvae reared on compound pre-treated corn disks assessed as larval mortality at 12.5 mg/L measured 7 days post compound treatment by leaf-dip method. Format: functional. In outline: as §1
The test system of assay [15] is Mythimna separata. The assay is described as follows: Insecticidal activity against Mythimna separata (Oriental armyworm) second-instar larvae reared on compound pre-treated corn disks assessed as larval mortality at 50 mg/L measured 7 days post compound treatment by leaf-dip method. The assay is classed as functional. The method, boiled down:
as §1

Assay [16] concerns Spodoptera littoralis. Description: Insecticidal activity against Spodoptera littoralis worm third-instar larvae grown on compound pre-treated caster bean leaves assessed as larval weight gain at 0.5 mg of ai/L as Rimon EC formulation measured 8 days post compound treatment relative to untreated control. Format: functional.
Assay [17] relates to Spodoptera littoralis. Description: Insecticidal activity against Spodoptera littoralis worm third-instar larvae grown on compound pre-treated caster bean leaves assessed as larval mortality at 0.5 mg of ai/L as Rimon EC formulation measured 8 days post compound treatment. The assay is classed as functional. The method, boiled down:
as §2

The test system of assay [18] is Spodoptera littoralis. Description: Insecticidal activity against Spodoptera littoralis worm third-instar larvae grown on compound pre-treated caster bean leaves assessed as larval mortality at 0.5 mg of ai/L as Rimon EC formulation measured 4 days post compound treatment. Format: functional. In outline: as §2
Assay [19] concerns Bemisia tabaci. Description: Insecticidal activity against Bemisia tabaci (sweet potato whitefly) nymphs assessed as suppression of larval pupation at 0.3 mg of ai/ha. Format: functional, organism-based.
Assay [20] deals with Mythimna separata. Description: Insecticidal activity against Mythimna separata (Oriental armyworm) second-instar larvae reared on compound pre-treated corn disks assessed as larval mortality at 5 mg/L measured 7 days post compound treatment by leaf-dip method. The assay is classed as functional. The method, boiled down: as §1

In ChEMBL document CHEMBL3044760, “Synthesis and insecticidal activity of heptafluoroisopropyl-containing benzoylphenylurea structures” (2010) one finds mortality and Activity data, which are given here for 16 molecules.

Calls of active or inactive are those of the source. The calls are words filed in the database; no cut-off is given here.

For `COc1ccc(NC(=O)NC(=O)c2c(F)cccc2F)c(C(F)(C(F)(F)F)C(F)(F)F)c1`, the mortality (in general, the percentage killed) at 62.5 µg/mL in the assay with Mythimna separata [1] is 100%. The mortality at 31.25 µg/mL in the assay on Mythimna separata [2] came out at 86.6%.

`Cc1cc(C(F)(C(F)(F)F)C(F)(F)F)cc(C)c1NC(=O)NC(=O)c1c(F)cccc1F`: the mortality came to 8% in the assay with Spodoptera littoralis [3], 36% in the assay with Spodoptera littoralis [6], 78% with Spodoptera littoralis [7] and 18% with Spodoptera littoralis [11]. The Activity with Spodoptera littoralis [4] is 45%; in the assay with Plutella xylostella, greater than 92%; with Spodoptera littoralis [8] it was 31%. Besides, the outcome with Bemisia tabaci [5] was inactive. For the same molecule, the result with Cnaphalocrocis medinalis and in the assay with Pieris rapae was Active. Further, in the assay with Mythimna separata [9], the mortality at 0.25 µg/mL was determined as 80%. Besides, the mortality at 0.125 µg/mL in the assay with Mythimna separata [10] was 50%.

`O=C(NC(=O)c1c(F)cccc1F)Nc1c(F)cc(C(F)(C(F)(F)F)C(F)(F)F)cc1F`: in the assay with Mythimna separata [9], the mortality at 0.25 µg/mL was 100%. The mortality at 0.125 µg/mL in the assay on Mythimna separata [10] is 62.7%.

As to `O=C(NC(=O)c1c(F)cccc1F)Nc1ccc(C(F)(C(F)(F)F)C(F)(F)F)cc1Cl`, the mortality at 15.625 µg/mL in the assay with Mythimna separata [12] stood at 20%. Further, in the assay on Mythimna separata [2], the mortality at 31.25 µg/mL worked out at 100%.

Take `O=C(NC(=O)c1c(F)cccc1F)Nc1ccc(Cl)cc1` [DIFLUBENZURON]: the mortality at 0.25 µg/mL in the assay with Mythimna separata [9] stood at 100%. For the same molecule, in the assay on Mythimna separata [10], the mortality at 0.125 µg/mL was 69.5%.

As for `O=C(NC(=O)c1ccccc1)Nc1ccc(C(F)(C(F)(F)F)C(F)(F)F)cc1`, the mortality is reported as 8% in the assay on Spodoptera littoralis [3], 14% in the assay with Spodoptera littoralis [6], 22% with Spodoptera littoralis [7] and 18% in the assay on Spodoptera littoralis [11]. Further, in the assay with Mythimna separata [13], the mortality at 10 µg/mL is 68.1%. For the same molecule, the results for the Activity in the assay with Spodoptera littoralis [4] and in the assay with Spodoptera littoralis [8] were 69% and 94%, respectively. In the assay with Bemisia tabaci [5], the result was inactive. In addition, the mortality at 12.5 µg/mL in the assay on Mythimna separata [14] worked out at 100%.

`O=C(NC(=O)c1c(F)cccc1F)Nc1ccc(C(F)(C(F)(F)F)C(F)(F)F)c(Br)c1`: in the assay on Mythimna separata [12], the mortality at 15.625 µg/mL was 46.6%. Besides, in the assay with Mythimna separata [2], the mortality at 31.25 µg/mL was found to be 100%.

For the molecule `Cc1cc(C(F)(C(F)(F)F)C(F)(F)F)ccc1NC(=O)NC(=O)c1c(F)cccc1F`, in the assay with Mythimna separata [12], the mortality at 15.625 µg/mL is 56.6%. Further, the mortality at 31.25 µg/mL with Mythimna separata [2] was found to be 100%.

For the molecule `Cc1cc(C(F)(C(F)(F)F)C(F)(F)F)cc(C)c1NC(=O)NC(=O)c1ccccc1Cl`, the mortality at 10 µg/mL in the assay on Mythimna separata [13] is 69.1%. Besides, the mortality at 50 µg/mL with Mythimna separata [15] was found to be 100%.

`O=C(NC(=O)c1c(F)cccc1F)Nc1ccc(Br)cc1C(F)(C(F)(F)F)C(F)(F)F`: the mortality at 15.625 µg/mL in the assay with Mythimna separata [12] came to 56.6%. Further, the mortality at 31.25 µg/mL in the assay with Mythimna separata [2] turned out to be 100%.

With `Cc1ccc(NC(=O)NC(=O)c2c(F)cccc2F)c(C(F)(C(F)(F)F)C(F)(F)F)c1`, the mortality at 62.5 µg/mL in the assay with Mythimna separata [1] was determined as 100%. Also, in the assay on Mythimna separata [2], the mortality at 31.25 µg/mL turned out to be 93.3%.

Take `O=C(NC(=O)c1c(F)cccc1F)Nc1ccc(C(F)(C(F)(F)F)C(F)(F)F)cc1`: the mortality at 15.625 µg/mL in the assay with Mythimna separata [12] came to 43.3%. Also, the mortality at 31.25 µg/mL with Mythimna separata [2] came out at 100%.

With `O=C(NC(=O)c1c(F)cccc1F)Nc1ccc(OC(F)(F)C(F)OC(F)(F)F)c(Cl)c1` (stereo unspecified) [NOVALURON], the Activity in the assay on Spodoptera littoralis [16] is given as 44%. Further, the mortality is 78% in the assay on Spodoptera littoralis [17] and 6% in the assay on Spodoptera littoralis [18]. Also, in the assay with Bemisia tabaci [19], the outcome was Active.

As for `O=C(NC(=O)c1ccccc1Cl)Nc1ccc(C(F)(C(F)(F)F)C(F)(F)F)cc1`, in the assay with Mythimna separata [13], the mortality at 10 µg/mL is 100%. Also, the mortality at 5 µg/mL in the assay with Mythimna separata [20] was 66.9%.

For the molecule `O=C(NC(=O)c1c(F)cccc1F)Nc1ccc(C(F)(C(F)(F)F)C(F)(F)F)cc1F`, in the assay on Mythimna separata [9], the mortality at 0.25 µg/mL amounted to 100%. For the same molecule, the mortality at 0.125 µg/mL with Mythimna separata [10] came out at 63.3%.

Take `O=C(NC(=O)c1c(F)cccc1F)Nc1ccc(C(F)(C(F)(F)F)C(F)(F)F)c(Cl)c1`: the mortality at 15.625 µg/mL with Mythimna separata [12] is 86.6%. Moreover, the mortality at 31.25 µg/mL in the assay on Mythimna separata [2] is 100%.
